Laboratory results: ChEMBL document CHEMBL1122124, “Synthesis and immunoadjuvant activities of 2-acetamido-5-O-acetyl-6-O-acyl-2-deoxy-3-O-[(R)-2-propionyl-L-alanyl-D- isoglutamine]-D-glucofuranoses as potential prodrug forms of 6-O-Acyl Derivatives of N-acetylmuramyl dipeptide” (1982)

Columns and labels:
Type in all cases: functional
Mus musculus [1] = species on record: Mus musculus; experiment: Tested for antibody response of mice injected with Bovine serum Albumin(BSA) at 5 ug/dose in experiment 1
Mus musculus [2] = species on record: Mus musculus; experiment: Tested for antibody response of mice injected with Bovine serum Albumin(BSA) at 50 ug/dose in experiment 1
Method in brief: (§1)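 Female ICR/Ha mice, 5–6 weeks old, groups of six, given one subcutaneous injection between the shoulders of 0.25 mL PBS containing 100 μg BSA monomer plus analogue (dissolved or sonicated). Boosted at day 21 with 100 μg BSA alone, bled at day 31. Anti-BSA passive hemagglutination was run on sheep-RBC-adsorbed sera with twofold dilutions on BSA-coated sheep cells. Result is the group geometric mean reciprocal titer.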

Mus musculus [3] = species on record: Mus musculus; experiment: Tested for antibody response in mice injected with various Hepatitis B Vaccine at 50 ug/dose in experiment 1
Method in brief: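 Female 5-week-old ICR mice, groups of 20, injected subcutaneously with 0.5 mL holding 1.25 μg aqueous hepatitis B vaccine (plasma-derived) mixed with 50 μg analogue in PBS (pH 7.5). Controls were aqueous vaccine alone and alum-adsorbed vaccine at 1.25 μg. Mice bled from vena cava at 6 weeks. Anti-HBs measured by radioimmunoassay; geometric mean titer reported as reciprocal serum dilution, plus responder count.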

Mus musculus [4] = species on record: Mus musculus; experiment: Tested for antibody response of mice injected with Bovine serum Albumin(BSA) at 5 ug/dose in experiment 6; method in brief: as §1
Mus musculus [5] = species on record: Mus musculus; experiment: Tested for antibody response of mice injected with Bovine serum Albumin(BSA) at 50 ug/dose in experiment 6
Mus musculus [6] = species on record: Mus musculus; experiment: Tested for antibody response of mice injected with Bovine serum Albumin(BSA) at 50 ug/dose in experiment 5
Mus musculus [7] = species on record: Mus musculus; experiment: Tested for antibody response of mice injected with Bovine serum Albumin(BSA) at 50 ug/dose in experiment 2; method in brief: as §1
Mus musculus [8] = species on record: Mus musculus; experiment: Tested for antibody response of mice injected with Bovine serum Albumin(BSA) at 50 ug/dose in experiment 4
Mus musculus [9] = species on record: Mus musculus; experiment: Tested for antibody response of mice injected with Bovine serum Albumin(BSA) at 50 ug/dose in experiment 3; method in brief: as §1
Mus musculus [10] = species on record: Mus musculus; experiment: Tested for antibody response of mice injected with Bovine serum Albumin(BSA) at 5 ug/dose in experiment 5; method in brief: as §1

SMILES	Geometric mean (Mus musculus [1])	Geometric mean (Mus musculus [2])	Geometric mean (Mus musculus [3])	Geometric mean (Mus musculus [4])	Geometric mean (Mus musculus [5])	Geometric mean (Mus musculus [6])	Geometric mean (Mus musculus [7])	Geometric mean (Mus musculus [8])	Geometric mean (Mus musculus [9])	Geometric mean (Mus musculus [10])
CCCCCCCCCCCCCCCCCCCCCC(=O)OC(C)(C)C(=O)OCC(OC(C)=O)C1OC(O)C(NC(C)=O)C1OC(C)C(=O)N[C@@H](C)C(=O)NC(CCC(=O)O)C(N)=O (stereo not given in full)	543.06	215.51	303.6							
CC(=O)NC1C(O)OC(C(COC(C)=O)OC(C)=O)C1OC(C)C(=O)N[C@@H](C)C(=O)NC(CCC(=O)O)C(N)=O (stereo not given in full)	31.12	271.53	38.1	13.08	113.49					
CC(=O)N[C@H]1C(O)O[C@H](CO)[C@@H](O)[C@@H]1O[C@H](C)C(=O)N[C@@H](C)C(=O)N[C@H](CCC(=O)O)C(N)=O (stereo not given in full) [MURAMYL DIPEPTIDE]	28.12	592.21			179.14	28.26	215.51	1536	241.9	<3
COC1OC(C(O)CO)C(OC(C)C(=O)N[C@@H](C)C(=O)NC(CCC(=O)O)C(N)=O)C1NC(C)=O (stereo not given in full)	10.7	10.7								
CCCCCCCCCCCCCCCCCC(=O)OCC1OC(O)C(NC(C)=O)C(O[C@H](C)C(=O)N[C@@H](C)C(=O)NC(CCC(=O)O)C(N)=O)C1O (stereo not given in full)	271.53	995.97								
CC(=O)NC1C(O)OC(COC(C)=O)C(OC(C)=O)C1O[C@H](C)C(=O)N[C@@H](C)C(=O)NC(CCC(=O)O)C(N)=O (stereo not given in full)	4.36	384								
CCCCCCCCCCCCCCCCCC(=O)OCC(OC(C)=O)C1OC(O)C(NC(C)=O)C1OC(C)C(=O)N[C@@H](C)C(=O)NC(CCC(=O)O)C(N)=O (stereo not given in full)	28.12	1408.52	69.6			215.51				107.76
CC(=O)NCC1OC(O)C(NC(C)=O)C(O[C@H](C)C(=O)N[C@@H](C)C(=O)NC(CCC(=O)O)C(N)=O)C1O (stereo not given in full)	6.17	7.78								
CCCCCCCCCCCCCCCCCCCCCC(=O)OC(C)(C)C(=O)OCC1OC(O)C(NC(C)=O)C(O[C@H](C)C(=O)N[C@@H](C)C(=O)NC(CCC(=O)O)C(N)=O)C1O (stereo not given in full)	431	768		823.12	716.57					
CCCCCCCCCCCCCCCCCC(=O)NCC1OC(O)C(NC(C)=O)C(O[C@H](C)C(=O)N[C@@H](C)C(=O)NC(CCC(=O)O)C(N)=O)C1O (stereo not given in full)	<3	<3								
